# Type: in vivo, human
# Method in brief: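 Tablets co-formulated with SNAC, 3 mg on Days 1–5 then 7 mg on Days 6–10. Reference arm: ≥6 h overnight fast, 8 am dose, 30-min post-dose fast. Other arms: ~760 kcal meal, then 2/4/6 h fast, 8 pm dose, 30-min or overnight post-dose fast. Plasma sampled 10 min–24 h after 10th dose and measured by validated LC-MS/MS. AUC0–24h by linear trapezoidal method; log values back-transformed to geometric-mean ratios with 95% CI.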
# [1] = 2 h–30 min, 4 h–30 min and 6 h–30 min arms vs night–30 min, p < 0.0001
compound,measurement,setting,value
"CC[C@H](C)[C@H](NC(=O)[C@H](Cc1ccccc1)NC(=O)[C@H](CCC(=O)O)NC(=O)[C@H](CCCCNC(=O)COCCOCCNC(=O)COCCOCCNC(=O)CC[C@H](NC(=O)CCCCCCCCCCCCCCCCC(=O)O)C(=O)O)NC(=O)[C@H](C)NC(=O)[C@H](C)NC(=O)[C@H](CCC(N)=O)NC(=O)CNC(=O)[C@H](CCC(=O)O)NC(=O)[C@H](CC(C)C)NC(=O)[C@H](Cc1ccc(O)cc1)NC(=O)[C@H](CO)NC(=O)[C@H](CO)NC(=O)[C@@H](NC(=O)[C@H](CC(=O)O)NC(=O)[C@H](CO)NC(=O)[C@@H](NC(=O)[C@H](Cc1ccccc1)NC(=O)[C@@H](NC(=O)CNC(=O)[C@H](CCC(=O)O)NC(=O)C(C)(C)NC(=O)[C@@H](N)Cc1cnc[nH]1)[C@@H](C)O)[C@@H](C)O)C(C)C)C(=O)N[C@@H](C)C(=O)N[C@@H](Cc1c[nH]c2ccccc12)C(=O)N[C@@H](CC(C)C)C(=O)N[C@H](C(=O)N[C@@H](CCCNC(=N)N)C(=O)NCC(=O)N[C@@H](CCCNC(=N)N)C(=O)NCC(=O)O)C(C)C [oral semaglutide, semaglutide]",AUC0–24h Day 10 estimated treatment ratio range,[1],0.12–0.43
same,Cmax Day 10 estimated treatment ratio range,[1],0.12–0.44
same,reduction of exposure to semaglutide compared with reference arm (night–30 min),"all alternative treatment arms, even 6 h–30 min",more than 50%
same,"median Tmax on Day 10, range across treatment arms",all five treatment arms,48 to 60 min
